Results from ChEMBL document CHEMBL3593194, “BN/CC isosterism in borazaronaphthalenes towards phosphodiesterase 10A (PDE10A) inhibitors” (Bioorg Med Chem, 2015).

Tests used:
[1] = Intrinsic clearance in rat liver microsomes; type: ADME; conditions: read-out: CLH (converted)
[2] = target: T1, cAMP and cAMP-inhibited cGMP 3',5'-cyclic phosphodiesterase 10A (Homo sapiens, UniProt Q9Y233); assay: Inhibition of PDE10A (unknown origin)
[3] = target: T1, cAMP and cAMP-inhibited cGMP 3',5'-cyclic phosphodiesterase 10A; assay: Inhibition of PDE10A (unknown origin) at 10 uM
In short: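 Potency against PDE10A is given as the concentration giving 50% inhibition (IC50, nM). Where no IC50 was obtained, the value is percent inhibition at 10 μM.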

[4] = target: T1, cAMP and cAMP-inhibited cGMP 3',5'-cyclic phosphodiesterase 10A; assay: Inhibition of PDE10A (unknown origin) at 2 uM

T1 sequence (Q9Y233 whole entry): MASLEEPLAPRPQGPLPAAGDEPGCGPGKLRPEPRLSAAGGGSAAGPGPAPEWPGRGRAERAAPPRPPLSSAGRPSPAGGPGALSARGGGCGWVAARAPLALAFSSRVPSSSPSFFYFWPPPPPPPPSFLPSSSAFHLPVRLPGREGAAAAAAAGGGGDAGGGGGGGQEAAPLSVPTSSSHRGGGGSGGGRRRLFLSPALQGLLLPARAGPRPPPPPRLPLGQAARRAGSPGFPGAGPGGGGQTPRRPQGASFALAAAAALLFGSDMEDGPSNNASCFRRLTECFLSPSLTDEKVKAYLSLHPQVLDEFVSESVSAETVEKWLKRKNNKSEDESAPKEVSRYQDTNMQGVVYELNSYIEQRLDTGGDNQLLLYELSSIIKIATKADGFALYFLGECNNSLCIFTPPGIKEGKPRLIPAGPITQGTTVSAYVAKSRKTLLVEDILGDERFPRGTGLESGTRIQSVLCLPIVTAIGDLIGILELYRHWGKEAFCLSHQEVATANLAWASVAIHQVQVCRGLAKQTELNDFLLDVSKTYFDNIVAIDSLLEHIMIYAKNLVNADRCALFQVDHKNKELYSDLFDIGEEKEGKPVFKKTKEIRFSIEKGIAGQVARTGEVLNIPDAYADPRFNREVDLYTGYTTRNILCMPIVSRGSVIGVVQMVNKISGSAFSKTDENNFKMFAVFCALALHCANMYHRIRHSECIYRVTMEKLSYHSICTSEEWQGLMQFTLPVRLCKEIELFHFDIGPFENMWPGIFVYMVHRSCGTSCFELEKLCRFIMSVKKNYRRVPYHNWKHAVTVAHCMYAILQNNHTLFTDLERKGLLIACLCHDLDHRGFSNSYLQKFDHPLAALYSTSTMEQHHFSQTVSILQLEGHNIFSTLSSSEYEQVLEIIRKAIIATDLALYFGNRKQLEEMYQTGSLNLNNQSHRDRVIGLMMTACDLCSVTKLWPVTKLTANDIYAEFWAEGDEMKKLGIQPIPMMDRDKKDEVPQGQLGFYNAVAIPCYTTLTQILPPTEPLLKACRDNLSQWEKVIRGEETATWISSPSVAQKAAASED

Structure (SMILES): CN(C(=O)c1csc(-c2cccnc2)n1)c1ccc(OCc2ccc3ccccc3n2)cc1
- CLint scaled [1]: > 283 mL/min/kg
- IC50 [2]: 170 nM

Structure (SMILES): CN(C(=O)c1cc(-c2ccccn2)[nH]n1)c1ccc(OCc2ccc3ccccc3c2)cc1
- CLint scaled [1]: 30 mL/min/kg
- inhibition [3]: 4%

Structure (SMILES): CN(C(=O)c1ccncc1)c1ccc(OCB2C=Cc3ccccc3N2)cc1
- CLint scaled [1]: 115 mL/min/kg
- inhibition [3]: 11%

Structure (SMILES): CN(C(=O)c1ccncc1)c1ccc(OCc2ccc3ccccc3n2)cc1
- CLint scaled [1]: 15 mL/min/kg

Structure (SMILES): CN(C(=O)c1ccc2ncsc2c1)c1ccc(OCc2ccc3ccccc3c2)cc1
- CLint scaled [1]: 48.3 mL/min/kg
- inhibition [3]: 5%

Structure (SMILES): CN(C(=O)c1cc(-c2ccccc2)n[nH]1)c1ccc(OCc2ccc3ccccc3c2)cc1
- CLint scaled [1]: 6.83 mL/min/kg
- inhibition [3]: 3%

Structure (SMILES): CN(C(=O)c1cc(-c2ccccn2)[nH]n1)c1ccc(OCB2C=Cc3ccccc3N2)cc1
- CLint scaled [1]: 25 mL/min/kg
- IC50 [2]: 64 nM

Structure (SMILES): CN(C(=O)c1csc(-c2cccnc2)n1)c1ccc(OCc2ccc3ccccc3c2)cc1
- CLint scaled [1]: > 283 mL/min/kg
- inhibition [3]: 2%

Structure (SMILES): CN(C(=O)c1ccncc1)c1ccc(OCc2ccc3ccccc3c2)cc1
- inhibition [4]: 2%
- CLint scaled [1]: 75 mL/min/kg

Structure (SMILES): CN(C(=O)c1cc(-c2ccccc2)n[nH]1)c1ccc(OCc2ccc3ccccc3n2)cc1
- CLint scaled [1]: 21.7 mL/min/kg

Structure (SMILES): CN(C(=O)c1cc(-c2ccccc2)n[nH]1)c1ccc(OCB2C=Cc3ccccc3N2)cc1
- CLint scaled [1]: 5.67 mL/min/kg
- IC50 [2]: 1800 nM

Structure (SMILES): CN(C(=O)c1csc(-c2cccnc2)n1)c1ccc(OCB2C=Cc3ccccc3N2)cc1
- CLint scaled [1]: > 283 mL/min/kg
- IC50 [2]: 330 nM

Structure (SMILES): CN(C(=O)c1cc(-c2ccccn2)n[nH]1)c1ccc(OCc2ccc3ccccc3n2)cc1
- CLint scaled [1]: 35 mL/min/kg

Structure (SMILES): Cn1cc(-c2ccncc2)c(-c2ccc(OCB3C=Cc4ccccc4N3)cc2)n1
- CLint scaled [1]: 41.7 mL/min/kg
- inhibition [3]: 48%

Structure (SMILES): Cn1cc(-c2ccncc2)c(-c2ccc(OCc3ccc4ccccc4n3)cc2)n1 [MARDEPODECT]
- CLint scaled [1]: 31.7 mL/min/kg

Structure (SMILES): Cn1cc(-c2ccncc2)c(-c2ccc(OCc3ccc4ccccc4c3)cc2)n1
- CLint scaled [1]: 83.3 mL/min/kg
- inhibition [3]: 25%

Structure (SMILES): CN(C(=O)c1ccc2ncsc2c1)c1ccc(OCB2C=Cc3ccccc3N2)cc1
- CLint scaled [1]: 73.3 mL/min/kg
- inhibition [3]: 45%

Structure (SMILES): CN(C(=O)c1ccc2ncsc2c1)c1ccc(OCc2ccc3ccccc3n2)cc1
- CLint scaled [1]: 31.7 mL/min/kg
